Test results taken from ChEMBL document CHEMBL1126572, “Synthesis and pharmacological activity of a series of dihydro-1H-pyrrolo[1,2-a]imidazole-2,5(3H,6H)-diones, a novel class of potent cognition enhancers” (J Med Chem, 1993).

Experiments:
Rattus norvegicus [1] = assay: Percent reversal of scopolamine-induced amnesia rat following 10 mg/kg i.p.; format: functional; conditions: route intraperitoneal
Summary of the method: (§1)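 Male Wistar rats, 200–220 g, acclimatised ≥1 week; one-trial step-through passive avoidance in two-compartment box with electrifiable grid floor. Scopolamine hydrobromide 0.66 mg/kg sc 60 min before learning, test compound or vehicle 30 min before scopolamine; 45 rats per experiment split into saline, scopolamine and treated groups. % amnesia reversal computed from group retention; Fisher's exact test versus scopolamine group.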

Rattus norvegicus [2] = assay: Percent reversal of scopolamine-induced amnesia rat at 1.0 mg/kg po; format: functional; summary of the method: as §1
Rattus norvegicus [3] = assay: Percent reversal of scopolamine-induced amnesia rat following 1.0 mg/kg i.p.; format: functional; conditions: route intraperitoneal; summary of the method: as §1
Rattus norvegicus [4] = assay: Percent reversal of scopolamine-induced amnesia rat at 10 mg/kg po; format: functional; summary of the method: as §1
Rattus norvegicus [5] = assay: Percent reversal of scopolamine-induced amnesia rat at 30 mg/kg po; format: functional; summary of the method: as §1
Rattus norvegicus [6] = assay: Percent reversal of scopolamine-induced amnesia rat at 0.3 mg/kg po; format: functional; summary of the method: as §1
Rattus norvegicus [7] = assay: Percent reversal of scopolamine-induced amnesia rat at 0.3 mg/kg ip; format: functional; conditions: route intraperitoneal; summary of the method: as §1
Rattus norvegicus [8] = assay: Percent reversal of scopolamine-induced amnesia rat at 0.1 mg/kg ip; format: functional; conditions: route intraperitoneal; summary of the method: as §1
[9] = Basicity was assessed from pKB; format: ADME
Rattus norvegicus [10] = assay: Tested for efficiency in responding in radial maze test in rat on the day after treatment at 1 mg/kg sc along with Scopolamine at 50 ug/kg sc; format: functional; conditions: route subcutaneous
Rattus norvegicus [11] = assay: Tested for running time in radial maze test in rat on the day before treatment at 1 mg/kg sc along with Scopolamine at 50 ug/kg sc; format: functional; conditions: route subcutaneous
Summary of the method: (§2)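 Eight-arm radial maze in male Wistar rats (2 months old, 250 g) held at 80-85% body weight and trained to ≤9 choices for 3 consecutive days. Scopolamine was given sc 60 min pre-test and the drug sc in isotonic saline 90 min pre-test. Position was video-tracked. Mean running time (s) was total task time divided by number of choices.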

Rattus norvegicus [12] = assay: Tested for running time in radial maze test in rat on the day after treatment at 1 mg/kg sc along with Scopolamine at 50 ug/kg sc; format: functional; conditions: route subcutaneous; summary of the method: as §2
Rattus norvegicus [13] = assay: Tested for running time in radial maze test in rats on the day of treatment at 1 mg/kg sc along with Scopolamine at 50 ug/kg sc; format: functional; conditions: route subcutaneous
Summary of the method: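 Male Wistar rats (2 months, 250 g) food-restricted to 80–85% body weight, trained in eight-arm radial maze to criterion (≤9 choices, 3 consecutive days). Scopolamine 50 μg/kg sc 60 min and compound (saline, 2 mL/kg) 90 min before test; mean running time = total running time/total choices, video-tracked; compared with performance on days before and after treatment.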

Rattus norvegicus [14] = assay: Tested for efficiency in responding in radial maze test in rat on the day of treatment at 1 mg/kg sc along with Scopolamine at 50 ug/kg sc; format: functional; conditions: route subcutaneous
Summary of the method: (§3)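 Male Wistar rats (2 months old, 250 g), food-restricted to 80-85% body weight, were trained daily in an eight-arm radial maze to criterion (≤9 choices on 3 consecutive days). Scopolamine was given sc 60 min before testing and the test drug sc in saline 90 min before. Treatments were ≥3 days apart with retraining. Efficiency was scored as 8/total choices × 100.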

Rattus norvegicus [15] = assay: Tested for efficiency in responding in radial maze test in rat on the day before treatment at 1 mg/kg sc along with Scopolamine at 50 ug/kg sc; format: functional; conditions: route subcutaneous; summary of the method: as §3
Rattus norvegicus [16] = assay: Tested for running time in radial maze test in rat on the day of treatment at 1 mg/kg sc along with Scopolamine at 50 ug/kg sc; format: functional; conditions: route subcutaneous; summary of the method: as §2

CCOC(=O)C12CCC(=O)N1CC(=O)N2 (stereo not drawn) showed a Reversal (Rattus norvegicus [1]) of 62%, a Reversal (Rattus norvegicus [2]) of 0% and a Reversal (Rattus norvegicus [3]) of 25%. It also gave a Reversal (Rattus norvegicus [4]) of 0%.

For NC(=O)CN1C(=O)CN2C(=O)CCC12 (stereo not drawn), the Reversal (Rattus norvegicus [1]) was 62%, the Reversal (Rattus norvegicus [2]) was 0% and the Reversal (Rattus norvegicus [3]) was 49%. For the same molecule, the Reversal (Rattus norvegicus [4]) was 9%.

In the case of CC(=O)N1C(=O)CN2C(=O)CCC21 (stereo not drawn), the Reversal (Rattus norvegicus [1]) is reported as 0% and the Reversal (Rattus norvegicus [3]) is reported as 0%.

O=C1CN2C(=O)CCCC2N1 (stereo not drawn) gave a Reversal (Rattus norvegicus [1]) of 27%, a Reversal (Rattus norvegicus [2]) of 0% and a Reversal (Rattus norvegicus [3]) of 27%. For the same molecule, the Reversal (Rattus norvegicus [4]) was 0%.

O=C1CCC2N1CC(=O)N2C(=O)OCc1ccccc1 (stereo not drawn) showed a Reversal (Rattus norvegicus [1]) of 12% and a Reversal (Rattus norvegicus [3]) of 31%.

With CCOC(=O)CN1C(=O)CN2C(=O)CCC12 (stereo not drawn) the Reversal (Rattus norvegicus [1]) was 0% and the Reversal (Rattus norvegicus [3]) was 3%.

Work on O=C1CN2C(=O)CCCCC2N1 (stereo not drawn) yielded a Reversal (Rattus norvegicus [1]) of 12% and a Reversal (Rattus norvegicus [3]) of 22%.

With O=C1NC2CCC(=O)N2[C@H]1Cc1ccccc1 (stereo partly drawn) the Reversal (Rattus norvegicus [5]) was 7%, the Reversal (Rattus norvegicus [1]) was 0% and the Reversal (Rattus norvegicus [6]) was 0%. The Reversal (Rattus norvegicus [7]) was 53%, the Reversal (Rattus norvegicus [8]) was 0% and the Reversal (Rattus norvegicus [2]) was 42%. The Reversal (Rattus norvegicus [3]) was 53% and the Reversal (Rattus norvegicus [4]) was 0%.

In the case of C[C@H]1C(=O)NC2CCC(=O)N21 (stereo partly drawn), the Reversal (Rattus norvegicus [1]) is reported as 3%, the Reversal (Rattus norvegicus [7]) is reported as 0% and the Reversal (Rattus norvegicus [3]) is reported as 52%.

With O=C1NC2CCC(=O)N2[C@@H]1Cc1ccccc1 (stereo partly drawn) the Reversal (Rattus norvegicus [1]) was 0%, the Reversal (Rattus norvegicus [7]) was 42% and the Reversal (Rattus norvegicus [8]) was 15%. For the same molecule, the Reversal (Rattus norvegicus [3]) was 19%.

CCN1C(=O)CN2C(=O)CCC12 (stereo not drawn) showed a Reversal (Rattus norvegicus [1]) of 0% and a Reversal (Rattus norvegicus [3]) of 0%.

O=C1CN2C(=O)CCC2(C(=O)O)N1 (stereo not drawn) gave a Reversal (Rattus norvegicus [1]) of 53%, a Reversal (Rattus norvegicus [2]) of 1% and a Reversal (Rattus norvegicus [3]) of 14%. It also gave a Reversal (Rattus norvegicus [4]) of 33%.

CC12CCC(=O)N1CC(=O)N2 (stereo not drawn) gave a Reversal (Rattus norvegicus [5]) of 26%, a Reversal (Rattus norvegicus [1]) of 46% and a Reversal (Rattus norvegicus [7]) of 0%. The Reversal (Rattus norvegicus [3]) was 40% and the Reversal (Rattus norvegicus [4]) was 0%.

NC(=O)C12CCC(=O)N1CC(=O)N2 (stereo not drawn) showed a Reversal (Rattus norvegicus [1]) of 38%, a Reversal (Rattus norvegicus [7]) of 38% and a Reversal (Rattus norvegicus [2]) of 0%. For the same molecule, the Reversal (Rattus norvegicus [3]) was 62% and the Reversal (Rattus norvegicus [4]) was 0%.

For NC(=O)CNCc1ccccc1, the pKB [9] was 7.2.

CC(C)CC1C(=O)NC2CCC(=O)N21 (stereo not drawn) gave a Reversal (Rattus norvegicus [1]) of 0% and a Reversal (Rattus norvegicus [3]) of 3%.

In the case of O=C1NC2CCC(=O)N2C1CO (stereo not drawn), the Reversal (Rattus norvegicus [5]) is reported as 0%, the Reversal (Rattus norvegicus [7]) is reported as 30% and the Reversal (Rattus norvegicus [8]) is reported as 3%. It also gave a Reversal (Rattus norvegicus [2]) of 0%, a Reversal (Rattus norvegicus [3]) of 38% and a Reversal (Rattus norvegicus [4]) of 42%.

CC1C(=O)NC2(C)CCC(=O)N12 (racemic) showed a Reversal (Rattus norvegicus [1]; 10 mg/kg) of 0%, a Reversal (Rattus norvegicus [7]; 0.3 mg/kg) of 30% and a Reversal (Rattus norvegicus [2]; 1 mg/kg) of 17%. For the same molecule, the Reversal (Rattus norvegicus [3]; 1 mg/kg) was 38% and the Reversal (Rattus norvegicus [4]; 10 mg/kg) was 42%.

With CC1C(=O)NC2CCC(=O)N21 (racemic) the Reversal (Rattus norvegicus [1]) was 38%, the Reversal (Rattus norvegicus [2]) was 9% and the Reversal (Rattus norvegicus [3]) was 38%. For the same molecule, the Reversal (Rattus norvegicus [4]) was 33%.

With CC1C(=O)NC2(C)CCC(=O)N12 (stereo in doubt; 18 (S)) the Reversal (Rattus norvegicus [5]) was 37%, the Reversal (Rattus norvegicus [1]; 10 mg/kg) was 44% and the Reversal (Rattus norvegicus [7]; 0.3 mg/kg) was 10%. It also gave a Reversal (Rattus norvegicus [2]; 1 mg/kg) of 21%, a Reversal (Rattus norvegicus [3]; 1 mg/kg) of 65% and a Reversal (Rattus norvegicus [4]; 10 mg/kg) of 26%.

Work on O=C1CN2C(=O)CCC2N1 (stereo not drawn) [DIMIRACETAM] yielded an Efficiency (Rattus norvegicus [10]) of 88.6%, a Time (Rattus norvegicus [11]) of 16.6 s and a Time (Rattus norvegicus [12]) of 19.6 s. The Reversal (Rattus norvegicus [5]) was 40%, the Time (Rattus norvegicus [13]) was 34.6 s and the Efficiency (Rattus norvegicus [14]) was 75.6%. The Reversal (Rattus norvegicus [1]) was 70%, the Reversal (Rattus norvegicus [6]) was 28% and the Reversal (Rattus norvegicus [7]) was 16%. The Efficiency (Rattus norvegicus [15]) was 96.3%, the Reversal (Rattus norvegicus [2]) was 75% and the Reversal (Rattus norvegicus [3]) was 68%. The Reversal (Rattus norvegicus [4]) was 60%.

In the case of NC(=O)CN1CC(O)CC1=O (stereo not drawn) [OXIRACETAM], the Reversal (Rattus norvegicus [5]) is reported as 69%, the Reversal (Rattus norvegicus [1]) is reported as 53% and the Reversal (Rattus norvegicus [3]) is reported as 12%. It also gave a Reversal (Rattus norvegicus [4]) of 27%.

In the case of CN1[C@@H]2C[C@@H](OC(=O)[C@H](CO)c3ccccc3)C[C@H]1[C@@H]1O[C@@H]12 [SCOPOLAMINE], the Efficiency (Rattus norvegicus [10]) is reported as 83.9%, the Time (Rattus norvegicus [11]) is reported as 14.3 s and the Time (Rattus norvegicus [12]) is reported as 19.6 s. The Efficiency (Rattus norvegicus [14]) was 63.9%, the Efficiency (Rattus norvegicus [15]) was 87.3% and the Time (Rattus norvegicus [16]) was 34.6 s.
